# Results from paper PMC4387010 (Nuclear medicine and biology, 2014).
# Like-named read-outs stand apart in the source and are kept apart here.
# How the values were obtained:
# [1] = previously studied radioiodinated α7-nAChR radioligand; cited from earlier work
# α7-nAChR [2] = target: α7-nAChR (Mus musculus, UniProt P49582); assay: Blockade of [^125I]iodo-ASEM binding in CD-1 mouse brain by s.c. blockers; assay type: in vivo, CD-1 mice; settings: for inhibition of [^125I]iodo-ASEM binding by blocker: SSR180711 2 mg/kg s.c., 180 min post-injection; for reduction of [^125I]iodo-ASEM accumulation in mouse brain by blocker: CB, Hipp, Ctx, Coll, 180 min, P > 0.05 vs vehicle
# α4β2-nAChR = α4β2-nAChR (Homo sapiens, UniProt P17787+P43681); assay type: binding; settings: for α7-nAChR Binding selectivity α7/α4β2: ratio of Ki values
# [3] = Regional brain distribution; assay type: in vivo, CD-1 mice; settings: for Regional brain distribution: i.v., mean ± SD (n=3)
# Procedure, shortened: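 Male CD-1 mice (25–30 g) got the radioiodinated test compound by lateral tail vein: 3 μCi, specific radioactivity 1600 mCi/μmol, in 0.2 mL saline. Mice were killed by cervical dislocation at various times (three per time point). Brains were dissected on ice, and regions were weighed and γ-counted alongside injectate standards. Uptake was expressed as %ID/g tissue.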
# α7-nAChR [4] = target: α7-nAChR (Rattus norvegicus, UniProt Q05941); assay type: binding
# α3β4-nAChR = α3β4-nAChR (Homo sapiens, UniProt P30926+P32297); assay type: binding
# Chain of α3β4-nAChR (P32297 32-505): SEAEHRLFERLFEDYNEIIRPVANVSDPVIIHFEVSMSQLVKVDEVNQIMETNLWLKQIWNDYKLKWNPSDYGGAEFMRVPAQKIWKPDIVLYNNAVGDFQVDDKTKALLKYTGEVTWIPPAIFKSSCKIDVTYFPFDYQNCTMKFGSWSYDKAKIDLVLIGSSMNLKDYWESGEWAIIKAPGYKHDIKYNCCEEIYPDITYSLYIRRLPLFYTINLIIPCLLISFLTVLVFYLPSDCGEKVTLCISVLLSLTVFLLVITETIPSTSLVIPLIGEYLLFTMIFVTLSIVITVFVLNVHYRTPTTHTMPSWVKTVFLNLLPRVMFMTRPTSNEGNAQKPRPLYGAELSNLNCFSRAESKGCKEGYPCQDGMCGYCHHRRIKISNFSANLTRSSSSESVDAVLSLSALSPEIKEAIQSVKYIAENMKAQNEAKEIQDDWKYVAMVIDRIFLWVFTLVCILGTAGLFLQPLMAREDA
# Chain of α3β4-nAChR (P30926 22-498): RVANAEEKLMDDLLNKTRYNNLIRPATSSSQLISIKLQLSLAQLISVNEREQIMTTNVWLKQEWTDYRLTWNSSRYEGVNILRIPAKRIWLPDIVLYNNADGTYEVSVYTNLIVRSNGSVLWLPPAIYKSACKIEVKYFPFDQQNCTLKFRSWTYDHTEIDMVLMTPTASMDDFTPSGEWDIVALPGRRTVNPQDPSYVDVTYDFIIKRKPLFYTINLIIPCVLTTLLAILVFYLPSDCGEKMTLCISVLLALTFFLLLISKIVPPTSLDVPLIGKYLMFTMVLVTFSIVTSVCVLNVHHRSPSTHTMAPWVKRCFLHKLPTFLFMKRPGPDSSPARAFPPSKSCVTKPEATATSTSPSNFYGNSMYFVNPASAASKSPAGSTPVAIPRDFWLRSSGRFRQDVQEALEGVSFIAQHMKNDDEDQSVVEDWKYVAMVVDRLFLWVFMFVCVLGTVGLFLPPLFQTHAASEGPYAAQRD
# Chain of α7-nAChR (Mus musculus, UniProt P49582) (P49582 23-502): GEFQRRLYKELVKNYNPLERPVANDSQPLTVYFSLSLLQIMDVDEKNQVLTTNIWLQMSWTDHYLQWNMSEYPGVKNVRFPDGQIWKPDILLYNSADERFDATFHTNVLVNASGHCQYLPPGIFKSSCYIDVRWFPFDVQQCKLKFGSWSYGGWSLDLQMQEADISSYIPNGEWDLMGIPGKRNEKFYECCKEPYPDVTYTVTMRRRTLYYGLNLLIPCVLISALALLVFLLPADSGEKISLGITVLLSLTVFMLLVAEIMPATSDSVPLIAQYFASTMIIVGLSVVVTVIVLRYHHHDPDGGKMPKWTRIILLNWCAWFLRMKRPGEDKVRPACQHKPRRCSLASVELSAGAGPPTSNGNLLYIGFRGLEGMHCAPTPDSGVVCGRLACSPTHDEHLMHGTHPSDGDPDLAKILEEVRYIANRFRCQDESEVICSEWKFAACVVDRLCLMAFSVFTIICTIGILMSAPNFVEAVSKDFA
# Chain of α4β2-nAChR (P17787 26-502): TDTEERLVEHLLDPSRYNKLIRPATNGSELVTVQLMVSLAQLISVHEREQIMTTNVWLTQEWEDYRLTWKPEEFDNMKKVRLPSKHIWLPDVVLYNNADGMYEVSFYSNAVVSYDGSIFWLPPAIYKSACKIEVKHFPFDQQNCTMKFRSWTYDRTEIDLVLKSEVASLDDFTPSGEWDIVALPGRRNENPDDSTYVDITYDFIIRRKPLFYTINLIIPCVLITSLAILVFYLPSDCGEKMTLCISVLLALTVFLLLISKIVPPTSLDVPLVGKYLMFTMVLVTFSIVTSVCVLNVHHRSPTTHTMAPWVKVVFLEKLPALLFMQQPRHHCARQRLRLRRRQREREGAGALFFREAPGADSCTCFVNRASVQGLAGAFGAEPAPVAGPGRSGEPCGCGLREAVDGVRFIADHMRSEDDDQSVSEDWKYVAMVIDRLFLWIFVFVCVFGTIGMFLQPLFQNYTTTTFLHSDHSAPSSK
# Chain of α4β2-nAChR (P43681 29-627): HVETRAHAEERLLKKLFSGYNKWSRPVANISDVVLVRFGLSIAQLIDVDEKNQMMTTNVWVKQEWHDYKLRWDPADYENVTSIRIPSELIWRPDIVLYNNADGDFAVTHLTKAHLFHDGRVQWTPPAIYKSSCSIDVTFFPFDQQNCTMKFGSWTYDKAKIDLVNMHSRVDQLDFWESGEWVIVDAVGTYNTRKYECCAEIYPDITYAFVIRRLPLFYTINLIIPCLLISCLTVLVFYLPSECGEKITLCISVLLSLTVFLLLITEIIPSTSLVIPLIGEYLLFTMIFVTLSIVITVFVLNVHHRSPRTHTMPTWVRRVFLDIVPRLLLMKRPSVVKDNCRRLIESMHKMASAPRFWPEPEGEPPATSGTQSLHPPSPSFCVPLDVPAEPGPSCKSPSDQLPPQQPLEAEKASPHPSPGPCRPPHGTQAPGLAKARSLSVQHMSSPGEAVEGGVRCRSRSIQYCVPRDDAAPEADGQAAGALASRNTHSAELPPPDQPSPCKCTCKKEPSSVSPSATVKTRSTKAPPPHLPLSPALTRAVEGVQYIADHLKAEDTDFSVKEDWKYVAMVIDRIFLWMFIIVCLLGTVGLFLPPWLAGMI
# Chain of α7-nAChR (Rattus norvegicus, UniProt Q05941) (Q05941 23-502): as the sequence (P49582 23-502) above, with T402A counted along it
smiles,measurement,setting,value
"[125I]c1occc1-c1cnc2c(c1)C[C@@]1(CN3CCC1CC3)O2 [(1S,2R,4S)-5′-(2-[^125I]iodofuran-3-yl)-3′H-4-azaspiro[bicyclo[2.2.2]octane-2,2′-furo[2,3-b]pyridine]]",colliculus to cerebellum ratio,[1],~ 2.5
O=C(Oc1ccc(Br)cc1)N1CCN2CCC1CC2 [SSR180711],inhibition of [^125I]iodo-ASEM binding by blocker,"α7-nAChR [2]; cerebellum, P = 0.27",the blockade was negligible
same,inhibition of [^125I]iodo-ASEM binding by blocker,"α7-nAChR [2]; superior and inferior colliculi and hippocampus, P < 0.01",significantly inhibited
"O=S1(=O)c2cc(N3CCN4CCC3CC4)ccc2-c2cccc([125I])c21 [[^125I]iodo-ASEM, 3-(1,4-Diazabicyclo[3.2.2]nonan-4-yl)-6-[^125I]iododibenzo[b,d]thiophene 5,5-dioxide]",α7-nAChR Binding selectivity α7/α4β2,α4β2-nAChR,"3,414"
same,Regional brain distribution,"[3]; Cerebellum, 5 min",4.25±0.42 %ID/g tissue
same,Regional brain distribution,"[3]; Cerebellum, 20 min",5.20±2.08 %ID/g tissue
same,Regional brain distribution,"[3]; Cerebellum, 60 min",2.56±0.35 %ID/g tissue
same,Regional brain distribution,"[3]; Cerebellum, 120 min",1.41±0.08 %ID/g tissue
same,Regional brain distribution,"[3]; Cerebellum, 180 min",0.76±0.15 %ID/g tissue
same,Regional brain distribution,"[3]; Cerebellum, 240 min",0.38±0.05 %ID/g tissue
same,Regional brain distribution,"[3]; Cerebellum, 360 min",0.21±0.04 %ID/g tissue
same,Regional brain distribution,"[3]; Cortex, 5 min",4.78±0.47 %ID/g tissue
same,Regional brain distribution,"[3]; Cortex, 20 min",6.25±0.28 %ID/g tissue
same,Regional brain distribution,"[3]; Cortex, 60 min",6.50±0.57 %ID/g tissue
same,Regional brain distribution,"[3]; Cortex, 120 min",4.29±0.42 %ID/g tissue
same,Regional brain distribution,"[3]; Cortex, 180 min",2.74±0.55 %ID/g tissue
same,Regional brain distribution,"[3]; Cortex, 240 min",1.40±0.06 %ID/g tissue
same,Regional brain distribution,"[3]; Cortex, 360 min",0.72±0.12 %ID/g tissue
same,Regional brain distribution,"[3]; Hippocampus, 5 min",3.63±0.40 %ID/g tissue
same,Regional brain distribution,"[3]; Hippocampus, 20 min",5.09±0.86 %ID/g tissue
same,Regional brain distribution,"[3]; Hippocampus, 60 min",4.40±0.12 %ID/g tissue
same,Regional brain distribution,"[3]; Hippocampus, 120 min",3.40±2.03 %ID/g tissue
same,Regional brain distribution,"[3]; Hippocampus, 180 min",2.66±0.58 %ID/g tissue
same,Regional brain distribution,"[3]; Hippocampus, 240 min",1.70±0.28 %ID/g tissue
same,Regional brain distribution,"[3]; Hippocampus, 360 min",0.97±0.12 %ID/g tissue
same,Regional brain distribution,"[3]; Rest of brain, 5 min",3.89±0.42 %ID/g tissue
same,Regional brain distribution,"[3]; Rest of brain, 20 min",4.90±0.24 %ID/g tissue
same,Regional brain distribution,"[3]; Rest of brain, 60 min",4.60±0.18 %ID/g tissue
same,Regional brain distribution,"[3]; Rest of brain, 120 min",3.24±0.26 %ID/g tissue
same,Regional brain distribution,"[3]; Rest of brain, 180 min",2.09±0.40 %ID/g tissue
same,Regional brain distribution,"[3]; Rest of brain, 360 min",0.57±0.05 %ID/g tissue
same,Regional brain distribution,"[3]; Superior & inferior Colliculi, 5 min",4.09±0.71 %ID/g tissue
same,Regional brain distribution,"[3]; Superior & inferior Colliculi, 20 min",5.50±0.51 %ID/g tissue
same,Regional brain distribution,"[3]; Superior & inferior Colliculi, 60 min",5.14±0.20 %ID/g tissue
same,Regional brain distribution,"[3]; Superior & inferior Colliculi, 120 min",4.37±0.57 %ID/g tissue
same,Regional brain distribution,"[3]; Superior & inferior Colliculi, 180 min",3.16±0.75 %ID/g tissue
same,Regional brain distribution,"[3]; Superior & inferior Colliculi, 240 min",1.50±0.28 %ID/g tissue
same,Regional brain distribution,"[3]; Superior & inferior Colliculi, 360 min",0.87±0.08 %ID/g tissue
same,"colliculus to cerebellum ratio, maximum","[3]; at 180 min post-injection, CD-1 mice",4.2
same,Ki,α7-nAChR [4],0.0005 µM
O=c1cccc2n1C[C@@H]1CNC[C@H]2C1 [cytisine],reduction of [^125I]iodo-ASEM accumulation in mouse brain by blocker,α7-nAChR [2]; cytisine 0.5 mg/kg s.c.,neither cytisine nor ondansetron reduced
O=S1(=O)c2cc(N3CCN4CCC3CC4)ccc2-c2cccc(I)c21 [iodo-ASEM],α7-nAChR Binding selectivity α7/α4β2,α4β2-nAChR,"α7/α4β2 = 3,414"
same,Ki,"α4β2-nAChR; α4β2 (human), HEK-293 membranes, [^3H]epibatidine, mean ± SEM (n=3)",1.71 ± 0.373 µM
same,α7-nAChR Binding selectivity α7/α3β4,α3β4-nAChR; ratio of Ki values,α7/α3β4 = 90
same,Ki,"α3β4-nAChR; α3β4 (human), HEK-293 membranes, [^3H]epibatidine, mean ± SEM (n=3)",0.045 ± 0.008 µM
same,Ki,"α7-nAChR [4]; α7 (rat), HEK-293 membranes, [^3H]epibatidine, mean ± SEM (n=3)",0.0005 ± 0.0002 µM
Cc1nccn1CC1CCc2c(c3ccccc3n2C)C1=O (centres unmarked) [ondansetron],reduction of [^125I]iodo-ASEM accumulation in mouse brain by blocker,α7-nAChR [2]; ondansetron 2 mg/kg s.c.,neither cytisine nor ondansetron reduced
